Assay results published in ChEMBL document CHEMBL4028863, “Exploring Heme and Hemoglobin Binding Regions of Plasmodium Heme Detoxification Protein for New Antimalarial Discovery” (J Med Chem, 2017).
The source made the active and inactive calls. No cut-off for these calls is given here.

What was measured:
[1] = Inhibition of wild type Plasmodium falciparum HDP binding to hemoglobin at 0.5 to 100 uM preincubated for 30 min followed by HDP addition measured after 1 hr by ELISA
Procedure, shortened: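 ELISA competition: 400 ng hemoglobin preincubated with varying peptide concentrations for 30 min at 37 °C, then added to wells coated overnight at 4 °C with 200 ng recombinant PfHDP and blocked with 3% BSA. Detection with anti-Hb (1:500), then HRP anti-rabbit (1:5000) for 1 h, OPD substrate, absorbance 490 nm. Control peptide included.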

[2] = tested on: Plasmodium falciparum; assay: Antiparasitic activity against late ring stage Plasmodium falciparum 3D7 infected in RBC at 50 to 100 uM after 60 hrs by ethidium bromide staining based flow cytometric analysis; format: functional
Procedure, shortened: (§1)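 P. falciparum 3D7 cultures synchronized with 5% sorbitol; assay set at late ring stage, 2% hematocrit, 1% parasitemia. Compounds added at 50 and 100 μM (screen) or 5−100 μM (dose series). Parasitemia read by flow cytometry after 60 h (methods: 48 h into next cycle): ethidium bromide 10 μg/mL, 20 min, 37 °C; FL2-positive fraction of 100000 cells, uninfected RBCs as control. Triplicates.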

[3] = tested on: Plasmodium falciparum; assay: Growth inhibition of late ring stage Plasmodium falciparum 3D7 infected in RBC after 60 hrs by e thidium bromidestaining based flow cytometric analysis; format: functional; procedure, shortened: as §1
[4] = Stability of the compound under freezing condition; format: physicochemical
[5] = target: T1, Heme ligase (Plasmodium falciparum (isolate 3D7), UniProt Q8IL04); assay: Binding affinity to Plasmodium falciparum 3D7 HDP assessed as equilibrium dissociation constant by SPR assay
T1 sequence (Q8IL04 whole entry): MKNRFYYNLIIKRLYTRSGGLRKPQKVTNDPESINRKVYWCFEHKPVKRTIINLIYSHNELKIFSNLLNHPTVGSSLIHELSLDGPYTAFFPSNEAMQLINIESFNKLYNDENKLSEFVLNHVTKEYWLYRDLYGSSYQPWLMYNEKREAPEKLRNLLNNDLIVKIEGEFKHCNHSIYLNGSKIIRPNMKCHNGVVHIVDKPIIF
Procedure, shortened: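 Recombinant Pf HDP immobilised (>9500 RU) on a CM5 chip from 10 mM sodium acetate pH 4.0, then ethanolamine-blocked. Ligand was diluted from a 10 mM DMSO stock to 200 μM (2% DMSO), and a concentration series was made in PBS pH 7.4 running buffer with 2% DMSO and 0.05% P20. Eight-point DMSO solvent correction, glycine pH 2.5 regeneration, 25 °C, kinetic fit.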

[6] = target: T2, Heme ligase (Plasmodium falciparum (isolate 3D7)) (UniProt Q8IL04)
T2 sequence (whole entry): T1 sequence (Q8IL04 whole entry)

[7] = target: T2, Heme ligase (Plasmodium falciparum (isolate 3D7)); conditions: Plasmodium falciparum 3D7; 50 uM
[8] = tested on: Heme; assay: Binding affinity to heme (unknown origin) at 20 uM by SORET assay
Procedure, shortened: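 Soret titration: 20 μM peptide in 100 mM sodium acetate pH 5.2; heme added in 3 μM increments. Spectrum recorded after each addition; change in absorbance at 400 nm plotted against heme concentration. Alanine-substituted peptide served as control.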

[9] = tested on: Heme; assay: Binding affinity to heme (unknown origin) assessed as reduction in heme to hemozoin conversion by Plasmodium falciparum HDP
Procedure, shortened: (§2)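 Heme-to-hemozoin conversion: heme (10 mM DMSO stock) at 300 μM with 0.5 μM recombinant PfHDP in 500 mM sodium acetate pH 5.2, 4 h at 37 °C. Stopped with SDS. Pellet washed in 2.5% SDS and in 50 mM bicarbonate pH 9.1 to strip free heme. Hemozoin dissolved in 0.1N NaOH/2.5% SDS, read at 405 nm. Triplicates.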

[10] = tested on: Heme; assay: Binding affinity to heme (unknown origin) assessed as reduction in heme to hemozoin conversion by Plasmodium falciparum HDP at 100 uM relative to control; design: scale not given: the % may be the effect or the level left; procedure, shortened: as §2
[11] = tested on: Plasmodium falciparum; assay: Antiplasmodial activity against late trophozoite stage of Plasmodium falciparum 3D7 infected in RBC assessed as gross deformaties in food vacuole at 50 to 100 uM after 12 hrs by giemsa staining based microscopic analysis; format: functional
Procedure, shortened: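 Sorbitol-synchronized 3D7 late-ring cultures at 2% hematocrit and 1% parasitemia were given peptide at 50−100 μM. After 12 h, at the late trophozoite stage, Giemsa-stained smears were examined by microscopy for food vacuole morphology.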

Row | Stability [4] | Compound | Activity [2] | growth inhibition (GI) [3] | also measured
1 | Unstable | Cc1ccc(-n2nnnc2SCc2nc(-c3cccc([N+](=O)[O-])c3)no2)c(C)c1 | Active | Dose-dependent effect | 
2 | Unstable | Cc1ccc(Oc2ncccc2NC(=O)c2ccc3c(c2)OCCCO3)c2c1CCC2 | Active | Dose-dependent effect | 

Second part, the compound before the results:

Row | Compound | Stability [4] | Activity [2] | growth inhibition (GI) [3] | also measured
3 | H-LHRKNFLELGNENIDKL-OH |  |  |  | inhibition [1]: inactive
4 | O=[N+]([O-])c1ccc(N/N=C2/C(=C/c3cccc4ccccc34)CCc3ccccc32)c([N+](=O)[O-])c1 | Unstable | Active | Dose-dependent effect | 
5 | C(=C1/c2ccccc2-c2c1ccc1ccccc21)/c1cc2c3c(cccc3c1)-c1ccccc1-2 |  | Active |  | 
6 | N#Cc1cc(Cc2ccc3c(ccc4ccccc43)c2C#N)cc2c1ccc1ccccc12 |  | Active |  | 
7 | FC(F)(F)c1cccc(N2CCN(C3=Cc4ccccc4CC3)CC2)c1 | Stable | Active | Dose-dependent effect | IC50 ([3]; 3D7, 60 h): 59.6 µM; Kd [5]: 2.96 µM; Ka [6]: 3.37 ×10⁵ /M; inhibition [7]: 31%
8 | O=c1oc2ccccc2c2c1C(c1cccc([N+](=O)[O-])c1)c1c(c3ccccc3oc1=O)O2 |  | Active |  | 
9 | O=C(CCn1c(=O)oc2ccccc21)Nc1cc(C(F)(F)F)cc(C(F)(F)F)c1 |  | Active |  | 
10 | COc1ccc(Oc2ccc(C(F)(F)F)cc2NS(=O)(=O)c2cccc3nonc23)cc1 |  | Active |  | 
11 | NS(=O)(=O)c1cccc(-c2ccc(C3Nc4ccccc4-c4nc5ccccc5n43)o2)c1 (centres undefined) |  | Active |  | 
12 | H-MKCHNGVVHIVD-OH |  |  |  | Activity [8]: Active; Activity [9]: Dose-dependent effect; Activity [10]: > 75%
13 | H-LRNLLNNDLIVKIEGEFKH-OH |  |  |  | inhibition [1]: Active; Activity [11]: Active
14 | O=C(NNC(=O)C1c2ccccc2Oc2ccccc21)c1cccc(C(F)(F)F)c1 | Unstable | Active | Dose-dependent effect | 
15 | H-GEFKAAAASIYLNG-OH |  |  |  | Activity [8]: Active
16 | O=C(c1cccs1)c1nn(-c2ccccc2)c2nc(=O)cc(-c3ccccc3)n12 | Unstable | Active | Dose-dependent effect | 
17 | H-GEFKHCNHSIYLNG-OH |  |  |  | Activity [8]: Active; Activity [9]: Dose-dependent effect; Activity [10]: > 75%
18 | Cc1cc(=O)oc2cc(NS(=O)(=O)c3cccc4nonc34)ccc12 |  | Active |  | 
